In ChEMBL document CHEMBL1138921, “Discovery of 3,5-bis(trifluoromethyl)benzyl L-arylglycinamide based potent CCR2 antagonists” (Bioorg Med Chem Lett, 2006):

Legend:
[1] = tested on: Monocyte; assay: Inhibition of MCP1-induced chemotaxis of human monocytes at 10 uM; type: functional
How it was run: (§1)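 Human monocytes loaded with Calcein-AM in Hanks' buffer with 0.01% BSA, 37 °C, 30 min, then washed and resuspended in phenol red-free RPMI 1640 with 0.01% BSA. Migration toward MCP-1 measured in disposable 96-well chemotaxis plates (5.7 mm diameter wells), 1.5 × 10⁵ cells/well.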

[2] = molecular target: T1, C-C chemokine receptor type 2 (Homo sapiens, UniProt P41597); assay: Displacement of [125I]MCP1 from human CCR2 expressed in CHO cells; type: cell-based
How it was run: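 Competition binding: CHO cells stably expressing human CCR2b (5 × 10⁴) incubated with ¹²⁵I-hMCP-1 (20–50 pM) plus varied unlabeled competitor, 60 min, room temperature, in 50 mM HEPES, 5 mM MgCl₂, 1 mM CaCl₂, pH 7.4. Ended by filtration through polyethyleneimine-soaked GF/B filters, washed with 25 mM HEPES pH 7.5/500 mM NaCl. Values given as IC₅₀ or % inhibition at 1 µM.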

[3] = tested on: Monocyte; assay: Inhibition of MCP1-induced chemotaxis of human monocytes; type: functional, cell-based; how it was run: as §1
[4] = molecular target: Substance-P receptor (Homo sapiens, UniProt P25103); assay: Binding affinity to human NK1 receptor
[5] = molecular target: T2, C-C chemokine receptor type 3 (Homo sapiens) (UniProt P51677); assay: (§2) Binding affinity to CCR3
T2 sequence (whole entry): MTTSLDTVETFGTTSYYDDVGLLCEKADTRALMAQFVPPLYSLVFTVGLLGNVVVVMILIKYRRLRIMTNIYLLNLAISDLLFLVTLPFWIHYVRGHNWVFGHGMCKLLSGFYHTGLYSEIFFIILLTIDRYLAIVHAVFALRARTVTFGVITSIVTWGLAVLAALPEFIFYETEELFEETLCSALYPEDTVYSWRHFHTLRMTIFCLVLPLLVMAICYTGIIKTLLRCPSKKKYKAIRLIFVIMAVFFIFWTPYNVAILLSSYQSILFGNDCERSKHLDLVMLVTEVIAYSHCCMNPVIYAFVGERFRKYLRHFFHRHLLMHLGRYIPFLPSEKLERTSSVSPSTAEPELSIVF

[6] = molecular target: T3, C-C chemokine receptor type 3 (Homo sapiens, UniProt P51677); assay: as §2
T3 sequence (P51677 whole entry): T2 sequence (whole entry)

[7] = Oral bioavailability in rat; type: ADME, organism-based; details: in vivo
[8] = molecular target: C-C chemokine receptor type 5 (Homo sapiens, UniProt P51681)
[9] = molecular target: T1, C-C chemokine receptor type 2; assay: Antagonist activity against CCR2 assessed as inhibition of MCP1-induced calcium flux in human monocytes; type: functional, cell-based
Target sequence in this assay (P41597 whole entry): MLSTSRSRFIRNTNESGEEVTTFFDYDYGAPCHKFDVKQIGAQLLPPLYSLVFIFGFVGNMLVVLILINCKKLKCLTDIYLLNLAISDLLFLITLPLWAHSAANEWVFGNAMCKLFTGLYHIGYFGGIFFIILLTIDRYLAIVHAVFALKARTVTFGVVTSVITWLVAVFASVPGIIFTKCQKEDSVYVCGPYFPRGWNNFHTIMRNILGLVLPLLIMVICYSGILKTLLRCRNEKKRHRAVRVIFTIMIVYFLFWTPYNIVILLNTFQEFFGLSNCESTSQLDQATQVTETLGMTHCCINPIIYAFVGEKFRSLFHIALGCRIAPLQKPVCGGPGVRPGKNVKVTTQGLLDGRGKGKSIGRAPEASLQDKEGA

[10] = molecular target: T4, C-C chemokine receptor type 4 (Homo sapiens, UniProt P51679); assay: (§3) Binding affinity to CCR4
T4 sequence (P51679 whole entry): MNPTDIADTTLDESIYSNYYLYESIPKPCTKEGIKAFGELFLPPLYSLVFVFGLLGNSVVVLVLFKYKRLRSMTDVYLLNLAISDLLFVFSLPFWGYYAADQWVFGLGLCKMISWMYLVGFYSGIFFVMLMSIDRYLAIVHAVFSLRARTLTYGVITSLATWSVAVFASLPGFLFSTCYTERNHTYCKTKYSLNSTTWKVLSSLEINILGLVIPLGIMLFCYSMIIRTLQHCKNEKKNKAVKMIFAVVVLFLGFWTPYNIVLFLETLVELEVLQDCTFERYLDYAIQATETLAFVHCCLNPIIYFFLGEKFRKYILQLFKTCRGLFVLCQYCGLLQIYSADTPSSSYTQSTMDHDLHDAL

[11] = molecular target: T5, C-C chemokine receptor type 4 (Homo sapiens) (UniProt P51679); assay: as §3
T5 sequence (whole entry): T4 sequence (P51679 whole entry)

[12] = Clearance in rat; type: ADME, organism-based; details: in vivo
[13] = Portal level in rat at 3 mg/kg, po after 1 hr; type: ADME, organism-based; parameters: dose 3 mg/kg, route oral; details: portal vein (blood or plasma not stated), read-out: Activity
How it was run: (§4)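 Rats dosed orally at 3 mg/kg; drug levels in portal and systemic blood sampled at several time points to assess first-pass metabolism.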

[14] = molecular target: T6, C-C chemokine receptor type 1 (Homo sapiens) (UniProt P32246); assay: (§5) Binding affinity to CCR1
T6 sequence (whole entry): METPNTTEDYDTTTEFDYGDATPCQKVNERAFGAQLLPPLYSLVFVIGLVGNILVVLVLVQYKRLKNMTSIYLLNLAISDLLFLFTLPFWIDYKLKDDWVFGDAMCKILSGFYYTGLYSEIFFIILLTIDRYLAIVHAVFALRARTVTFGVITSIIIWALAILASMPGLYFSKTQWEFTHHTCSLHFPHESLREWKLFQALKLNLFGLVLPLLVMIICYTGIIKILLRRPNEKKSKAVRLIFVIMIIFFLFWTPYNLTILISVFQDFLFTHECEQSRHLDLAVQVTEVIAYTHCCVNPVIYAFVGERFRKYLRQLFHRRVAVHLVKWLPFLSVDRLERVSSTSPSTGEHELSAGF

[15] = molecular target: T7, C-C chemokine receptor type 1 (Homo sapiens, UniProt P32246); assay: as §5
T7 sequence (P32246 whole entry): T6 sequence (whole entry)

[16] = Half life in rat; type: ADME, organism-based; details: in vivo
[17] = molecular target: T1, C-C chemokine receptor type 2; assay: Binding affinity to CCR2 in human monocytes; type: cell-based
How it was run: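 Competition binding on human monocytes (2 × 10⁵ cells) incubated with ¹²⁵I-hMCP-1 (20–50 pM; 2200 Ci/mmol) and a range of unlabeled competitor concentrations. Buffer: 50 mM HEPES, 5 mM MgCl₂, 1 mM CaCl₂, pH 7.4, for 60 min at room temperature. Stopped by filtration through PEI-presoaked GF/B filters, washed with 25 mM HEPES pH 7.5 / 500 mM NaCl. Reported as IC50.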
Target sequence in this assay (P41597 whole entry): as the sequence (P41597 whole entry) above

[18] = molecular target: C-C chemokine receptor type 8 (Homo sapiens, UniProt P51685); assay: Binding affinity to CCR8
[19] = molecular target: T8, Substance-K receptor (Homo sapiens, UniProt P21452); assay: (§6) Binding affinity to human NK2 receptor
T8 sequence (P21452 whole entry): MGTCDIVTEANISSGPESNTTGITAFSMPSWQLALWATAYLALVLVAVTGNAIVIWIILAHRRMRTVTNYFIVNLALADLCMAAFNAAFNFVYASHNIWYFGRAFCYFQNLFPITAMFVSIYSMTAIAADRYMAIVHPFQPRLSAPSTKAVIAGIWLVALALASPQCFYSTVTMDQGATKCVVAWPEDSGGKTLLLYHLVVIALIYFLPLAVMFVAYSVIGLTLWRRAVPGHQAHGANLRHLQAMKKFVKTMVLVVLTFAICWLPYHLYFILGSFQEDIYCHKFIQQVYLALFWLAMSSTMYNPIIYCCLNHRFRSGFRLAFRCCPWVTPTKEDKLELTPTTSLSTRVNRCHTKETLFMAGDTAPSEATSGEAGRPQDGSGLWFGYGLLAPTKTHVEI

[20] = molecular target: T9, Substance-K receptor (Homo sapiens) (UniProt P21452); assay: as §6
T9 sequence (whole entry): T8 sequence (P21452 whole entry)

[21] = molecular target: T10, Neuromedin-K receptor (Homo sapiens, UniProt P29371); assay: (§7) Binding affinity to human NK3 receptor
T10 sequence (P29371 whole entry): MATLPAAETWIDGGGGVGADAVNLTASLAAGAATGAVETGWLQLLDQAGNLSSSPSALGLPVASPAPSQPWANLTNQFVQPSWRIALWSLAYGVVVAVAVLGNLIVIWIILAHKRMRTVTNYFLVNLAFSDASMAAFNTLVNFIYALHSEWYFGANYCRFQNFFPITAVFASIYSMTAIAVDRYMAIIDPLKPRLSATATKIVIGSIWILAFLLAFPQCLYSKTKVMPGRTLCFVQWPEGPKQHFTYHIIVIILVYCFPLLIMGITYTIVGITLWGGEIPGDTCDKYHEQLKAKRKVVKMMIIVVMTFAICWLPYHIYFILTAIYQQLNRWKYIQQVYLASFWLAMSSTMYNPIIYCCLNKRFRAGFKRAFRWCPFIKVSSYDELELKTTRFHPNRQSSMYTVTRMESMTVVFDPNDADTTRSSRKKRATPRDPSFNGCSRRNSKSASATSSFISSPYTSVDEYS

[22] = molecular target: T11, Neuromedin-K receptor (Homo sapiens) (UniProt P29371); assay: as §7
T11 sequence (whole entry): T10 sequence (P29371 whole entry)

[23] = tested on: Rattus norvegicus; assay: Systemic level in rat at 3 mg/kg, po; type: ADME, organism-based; parameters: dose 3 mg/kg, route oral; details: in vivo; how it was run: as §4

Chain of Substance-P receptor (P25103 whole entry): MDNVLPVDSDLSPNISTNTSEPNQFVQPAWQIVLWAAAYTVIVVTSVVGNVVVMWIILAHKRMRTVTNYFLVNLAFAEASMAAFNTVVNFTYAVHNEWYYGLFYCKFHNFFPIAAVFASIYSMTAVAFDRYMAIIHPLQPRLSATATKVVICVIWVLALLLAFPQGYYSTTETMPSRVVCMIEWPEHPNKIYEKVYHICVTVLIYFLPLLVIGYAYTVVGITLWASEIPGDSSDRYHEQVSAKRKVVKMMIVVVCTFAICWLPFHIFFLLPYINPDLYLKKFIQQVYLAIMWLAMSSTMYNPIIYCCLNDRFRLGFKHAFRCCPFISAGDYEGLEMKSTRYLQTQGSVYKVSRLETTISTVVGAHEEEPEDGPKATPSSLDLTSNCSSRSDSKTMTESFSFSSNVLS
Chain of C-C chemokine receptor type 8 (P51685 whole entry): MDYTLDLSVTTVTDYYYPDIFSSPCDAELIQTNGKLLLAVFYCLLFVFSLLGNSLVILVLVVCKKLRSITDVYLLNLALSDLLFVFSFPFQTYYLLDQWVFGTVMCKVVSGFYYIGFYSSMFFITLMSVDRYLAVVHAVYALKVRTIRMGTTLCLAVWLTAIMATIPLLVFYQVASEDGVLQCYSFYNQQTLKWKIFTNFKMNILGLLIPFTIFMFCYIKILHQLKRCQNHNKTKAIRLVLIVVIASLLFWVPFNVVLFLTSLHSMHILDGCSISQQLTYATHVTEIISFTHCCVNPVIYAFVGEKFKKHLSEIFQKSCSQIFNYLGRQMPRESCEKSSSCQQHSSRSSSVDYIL
Chain of C-C chemokine receptor type 5 (P51681 whole entry): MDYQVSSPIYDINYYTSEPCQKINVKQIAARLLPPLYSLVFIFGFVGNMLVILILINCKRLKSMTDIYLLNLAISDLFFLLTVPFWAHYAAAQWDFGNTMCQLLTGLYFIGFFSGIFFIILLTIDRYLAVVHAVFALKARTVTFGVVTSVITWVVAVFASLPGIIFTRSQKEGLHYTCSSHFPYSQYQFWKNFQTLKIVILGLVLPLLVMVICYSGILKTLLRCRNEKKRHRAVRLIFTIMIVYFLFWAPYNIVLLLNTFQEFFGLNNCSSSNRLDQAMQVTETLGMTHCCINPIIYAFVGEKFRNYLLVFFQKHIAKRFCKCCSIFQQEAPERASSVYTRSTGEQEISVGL

CN(CCN1CCCCC1)c1ccc(-c2nc3cc(Cl)c(Cl)cc3[nH]2)cc1 gave an inhibition at 10 µM [1] of 100%.

Molecule Cc1ccc2c(c1)C1(CCN(CCc3coc(-c4ccc(F)cc4)n3)CC1)OC(=O)N2 has an IC50 [2] of 32 nM and an IC50 [3] of 1000 nM.

CN(C)CCN[C@H](C(=O)NCc1cc(C(F)(F)F)cc(C(F)(F)F)c1)c1ccc(F)cc1 showed an IC50 [2] of 770 nM and an IC50 [4] of 650 nM.

For O=C(NCc1cc(C(F)(F)F)cc(C(F)(F)F)c1)[C@@H](NCCN1CCCCC1)c1ccsc1, the Activity [5] was 2%, the IC50 [6] was over 1000 nM and the bioavailability [7] was 4.5%. It also gave an IC50 [2] of 39 nM, an IC50 [8] of over 1000 nM and an IC50 [9] of 50 nM. For the same molecule, the IC50 [10] was over 2000 nM, the Activity [11] was 6% and the clearance [12] was 80 mL/min/kg. The concentration at 1 h [13] was over 300 ng/mL, the Activity [14] was -19% and the IC50 [15] was over 1000 nM. For the same molecule, the half-life [16] was 1.8 h, the IC50 [17] was 30 nM and the Activity [18] was 15%. For the same molecule, the IC50 [18] was over 1000 nM, the IC50 [19] was over 1000 nM and the Activity [20] was 20%. For the same molecule, the Activity [4] was 31%, the IC50 [4] was over 100 nM and the IC50 [3] was 9.6 nM. The IC50 [21] was over 1000 nM, the Activity [22] was 10% and the Activity [23] was under 20 ng/mL.

For O=C(/C=C/c1ccc(Cl)c(Cl)c1)NCCCCCN1CCC(c2c[nH]c3ccc(O)cc23)CC1, the Kb [3] was 25 nM.

For CN(C)CCNC(C(=O)NCc1cc(C(F)(F)F)cc(C(F)(F)F)c1)c1ccccc1 (stereo not drawn), the IC50 [2] was 1480 nM.

O=C(O)c1cc2cc(O)ccc2n1Cc1ccc(Cl)c(Cl)c1 showed a Ki [2] of 29 nM and an IC50 [3] of 60 nM.

O=C(NC(=O)c1ccc2nccnc2c1)Nc1cccc(-c2ccccc2)c1 gave an IC50 [3] of 60 nM.

CN(C)CCN[C@H](C(=O)NCc1cc(C(F)(F)F)cc(C(F)(F)F)c1)c1ccccc1 showed an IC50 [2] of 1000 nM.

O=C(NCc1cc(C(F)(F)F)cc(C(F)(F)F)c1)[C@@H](NCCN1CCCCCC1)c1ccccc1 showed an IC50 [2] of 400 nM.

Molecule O=C(NCc1cc(C(F)(F)F)cc(C(F)(F)F)c1)[C@@H](NCCN1CCC(c2ccccc2)CC1)c1ccccc1 has an IC50 [2] of 822 nM.

With CN(C)CCNC(C(=O)NCc1cc(C(F)(F)F)cc(C(F)(F)F)c1)c1ccc(Cl)cc1 (stereo not drawn) the IC50 [2] was 1100 nM.
